Assay outcomes as filed in PubChem.
Arr AP2 block: inhibitors of human beta-arrestin and AP2 interaction; FITC-arrestin peptide / GST-AP2 beads, flow cytometry; AP2 beta2 appendage carries R879A mutation; inhibition, % at 10 µM; 340,000 compounds, 0.31% hits; AID 504490;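 active means inhibition above a set limit, near 3 SD of compounds lacking own fluorescence, cut at about 54% in these data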
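Measured by: flow cytometry, FL1 (488/535 nm); Material: AP2 appendage R879A on GSH beads; Evaluation: percent response; Timing: pre-incubation 12 min, peptide binding 1 h, room temperature; Also added: 50 nM FITC-arrestin peptide; Medium: PBS with 0.05% Tween 20 and 0.1% BSA.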
GSH fluor: compound fluoresces at 488/530 nm on GSH beads; GSH beads flow cytometry, compound fluorescence 488/530 nm; active compounds read high; fluorescence (KMESF) at 10 µM; 190,000 compounds, 0.25% hits; in the data active means fluorescence above about 89;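 further: glutathione beads carrying GST-tagged Bcl family fusion proteins plus one bare bead set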
DSG3 Ab inh: inhibitors of pemphigus antibody binding to human desmoglein-3 | 310,000 compounds, 0.48% hits | AID 588358 | P32926 | DSG3-coupled beads, scFv-anti-DSG3-GFP binding, flow cytometry; active compounds read low | binding (percent of control), % at 10 µM;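 active means binding more than 3 SD below its plate's average and above zero; inconclusive means below that plate limit but binding exactly zero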;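 further: hits lower antibody fragment binding to DSG3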
Avidin fluor: compound fluoresces at 488/530 nm on avidin beads; compound fluorescence 488/530 nm, flow cytometry; active compounds read high; fluorescence (KMESF) at 10 µM; 220,000 compounds, 0.38% hits; AID 1775; in the data active means fluorescence above about 47
Numbers stand for hits; 0 = inactive; ? = inconclusive; - = not tested or not shown. Sampled rows, rich in hits. Any-hit rate of the full collection: about 1.1%.

SMILES	Arr AP2 block	GSH fluor	DSG3 Ab inh	Avidin fluor
COc1cccc(OC)c1OCCCCN1CCCC1	0	0	0	56
O=S(=O)(Cc1ccc(Cl)cc1)Nc1ccc2c(c1)OCO2	0	0	0	48
O=C(CNC(=O)c1ccc(Cl)cc1)OCc1nc2ccccc2s1	0	0	0	0
Cc1cccc(C(=O)NCC(=O)N2CCOCC2)c1	0	-	0	-
O=S(=O)(Nc1cccc2ncccc12)c1cccc(C(F)(F)F)c1	0	-	0	-
CN1CCCC(OC(=O)c2cc(Cl)ccc2Cl)C1 (stereo not given)	0	258	0	0
CC(=O)c1c(C)[nH]c(C(=O)CN2C(=O)NC3(CCCCC3)C2=O)c1C	0	-	0	-
c1ccc(-c2ccccc2OCCCN2CCCC2)cc1	0	0	72	0
COc1ccc(-c2ocnc2C(=O)Nc2ccccc2N2CCCCC2)cc1	0	0	0	221
COC(=O)COc1ccc(S(=O)(=O)Nc2ccccc2C(=O)OC)cc1	0	0	0	63
COc1ccc(N2CCN(C(=O)COCc3cc(-c4ccc5c(c4)OCO5)on3)CC2)cc1	0	-	71.3	-
CCN(CC(=O)Nc1ccc(NC(C)=O)cc1)C(=O)c1ccc(S(=O)(=O)N2CCCC2)cc1	0	-	0	-
O=C(c1ccccc1)C1CC=CCC1C(=O)c1ccccc1 (stereo not given)	0	-	0	-
CC(C)NC(=O)N(C)C[C@H]1OCc2cnnn2CCCC(=O)N([C@H](C)CO)C[C@H]1C	-	-	0	-
O=C1CC(c2ccccc2Cl)=NN(c2ncnc3ccccc23)C1=O	0	0	0	0
Cc1ccccc1CS(=O)(=O)CC(O)CN1CCCC1=O (stereo not given)	0	-	0	-
COCCN(C(=O)COC(=O)C12CC3CC(CC(O)(C3)C1)C2)c1c(N)n(Cc2ccccc2)c(=O)[nH]c1=O	-	-	0	-
CSCCC(NC(=O)COc1ccccc1)C(=O)N1CC(C)CC(C)C1 (stereo not given)	0	-	-	-
O=C(CCC(=O)N(CC(=O)NC1CCCC1)c1ccc(F)cc1)Nc1nccs1	0	-	48	-
CN1C(=O)/C(=C2\SC(=S)N(CCCCCC(=O)O)C2=O)c2ccccc21	0	-	45.4	0
CCOC(=O)C(Cc1ccccc1)NC(=O)CCc1c(C)nc2nc(C)nn2c1C (stereo not given)	0	0	86	0
CCc1nn(CC(=O)NCCc2ccc(S(N)(=O)=O)cc2)c(=O)c2cc3sccc3n12	0	-	82.5	-
O=C(CN1CCC(n2nnc3cc(F)ccc32)CC1)N1CCCc2ccccc21	0	0	0	0
N#C/C(=C\c1sc(N2CCOCC2)nc1-c1ccccc1)C(=O)Nc1cccc2ccccc12	-	0	-	312
COc1ccccc1Nc1ncnc2c1c(C)c(C)n2CCO	0	-	0	-
SMILES	Arr AP2 block	GSH fluor	DSG3 Ab inh	Avidin fluor
CCCCC/C(=N\NC(=O)Nc1ccccc1)c1ccccc1	0	0	-12	0
CCOc1ccccc1-c1c2cc(O)c(=O)cc-2oc2cc(O)c(O)cc12	0	0	0	0
Cc1cccc(OCC(=O)NC(=S)Nc2ccc(S(=O)(=O)NC3CCCCC3)cc2)c1	0	0	63.5	0
O=S(=O)(N/N=C\c1cccnc1)c1ccccc1	0	352	0	0
Cc1ccc(C)c(N2CCN(C(=O)CCc3nc(-c4ccccc4Br)no3)CC2)c1	0	-	0	-
O=C(/C=C/c1cccs1)N1CCC2(CC1)Oc1ccc(Cl)cc1C(=O)C21CC(c2cccnc2)=NO1 (stereo not given)	0	-	0	0
COc1ccc2ccccc2c1CN1CCCC(CO)C1 (stereo not given)	0	0	0	57
CCC(=O)N1CCc2cc(S(=O)(=O)N(C)c3ccc(OC)cc3OC)ccc21	0	-	0	-
C[C@H](CO)N1C[C@H](C)[C@@H](CN(C)Cc2ccccc2F)Oc2ncc(Br)cc2C1=O	-	-	0	-
CCCn1c(SC(C)C(=O)NCC2CCCO2)nc2sc(CC)cc2c1=O (stereo not given)	0	-	-	-
COc1ccc2c(CC(=O)OCC(=O)c3ccc(F)cc3)coc2c1	0	0	0	102
COc1ccc(NC(=O)CSc2ccc(F)cc2)cc1S(=O)(=O)N1CCCCC1	0	0	0	0
CC1CCN(C(=O)COC(=O)Cn2cnc3ccccc32)CC1	0	-	0	-
Cc1cccc(C)c1OCC(=O)Nc1ccccc1C(=O)N1CCOCC1	0	-	0	-
CCOc1cc(-c2nc(C)c(C(C)=O)n2O)ccc1OCC(=O)Nc1ccc(F)cc1	0	0	0	64
Cc1nc(SCc2nc3ccc(C(F)(F)F)cc3[nH]2)c2oc3ccccc3c2n1	0	-	0	-
CCn1nnc(NC(=O)c2ccco2)n1	0	-	0	-
COc1cccc(OC)c1OCCCCN1CCCCC1	0	-	0	-
O=C(Nc1ccc2c(c1)OCO2)N1CCN(c2ncc(C(F)(F)F)cc2Cl)CC1	0	257	0	0
CCN(CC)S(=O)(=O)c1ccc(N/N=C/c2cc(OC)c(OC)cc2OC)nc1	0	0	63	0
COc1cc(-c2nc(C)c(C(C)=O)n2O)ccc1OCC(=O)Nc1ccc(F)cc1	0	0	0	0
CCOC(=O)C1=C(c2ccccc2)O/C(=C(/C#N)C(F)(F)F)S1	-	0	-	59
Cc1ccc(S(=O)(=O)NCCC(=O)Nc2cc(S(=O)(=O)N(C)C)ccc2C)cc1C	0	-	-	-
COc1ccccc1NS(=O)(=O)c1cccc(NC(=O)c2cc3ccccc3oc2=O)c1	0	0	78	0
Cc1cc(C)cc(OCc2nnc(SCC(=O)c3ccccc3)o2)c1	0	0	0	0
SMILES	Arr AP2 block	GSH fluor	DSG3 Ab inh	Avidin fluor
COc1ccc(OCC(=O)Nc2ccccc2N2CCCCC2)cc1	0	-	0	-
O=C(CN1C(=O)NC2(CCCC2)C1=O)OCc1cc(=O)n2cc(Br)ccc2n1	0	-	65	0
CCOC(=O)NCc1ccc2[nH]c(C)cc2c1	0	-	0	-
CCc1nccn1S(=O)(=O)c1cc(OC)ccc1OC	0	-	0	-
O=C(c1ccco1)N1CCN(C(c2ccc(F)cc2)c2nnnn2Cc2cccs2)CC1 (stereo not given)	0	260	0	0
Cc1ccc(C(C)C)c(OCC(=O)Nc2ccc(N3CCN(S(C)(=O)=O)CC3)cc2)c1	0	0	53	0
CCN1CCCC1CNC(=O)C(=O)Nc1ccccc1OC (stereo not given)	0	0	0	62
O=[N+]([O-])c1ccc(CSc2ccc(-c3ccccn3)nn2)cc1	0	0	83	0
O=S(=O)(NC1CCCCCCC1)c1cccs1	0	275	0	0
C/C(=N\OC(=O)c1cccc(C(F)(F)F)c1)c1sc(-c2ccccc2)nc1C	0	0	78	0
Cc1cc(NC(=O)CSc2nc(N)c(NC(=O)c3ccccc3F)c(=O)[nH]2)no1	0	-	0	-
CCOc1cc(NC(=O)c2cccs2)c(OCC)cc1NC(=O)c1ccccn1	0	0	0	0
CCCC(=O)OCC(=O)Nc1cc(C(C)(C)C)nn1-c1ccccc1	0	91	0	0
CC(C)NC(=O)CSCc1c(F)cccc1Cl	0	121	0	0
CCOC(=O)C1CCCN(C(=O)/C=C/c2cc(OC)c(OC)c(OC)c2)C1 (stereo not given)	0	0	0	114
